A selection: hits, their analogues and other compounds. The true share with any hit is near 4.6%.
Wee1 degr inh – human Wee1 degradation inhibition, primary screen; HeLa Luc-Wee1K328M stability, luciferase luminescence; 100% = proteasome inhibitor MG132 effect; reporter increase, % at 5 µM; 1.2% of 220,000 active;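 active = activation above the mean of all tested compounds plus 3 SD, set per screening run, cut at about 8.8% in these data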;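 also: cells exposed to compound for 20 h before luminescence read; 0% = DMSO alone and 100% = MG132 at 30 µM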
p97 inhibitor – human p97 ATPase inhibition | AID 1481 | P55072 | inhibition, % at 8 µM | 0.42% of 220,000 active | recombinant p97 ATPase, Kinase-Glo ATP luminescence, 3 h; in the data active = inhibition above about 15%;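 also: 0% = DMSO vehicle and 100% = wells lacking enzyme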
Target sequence (P55072 whole entry, looked up): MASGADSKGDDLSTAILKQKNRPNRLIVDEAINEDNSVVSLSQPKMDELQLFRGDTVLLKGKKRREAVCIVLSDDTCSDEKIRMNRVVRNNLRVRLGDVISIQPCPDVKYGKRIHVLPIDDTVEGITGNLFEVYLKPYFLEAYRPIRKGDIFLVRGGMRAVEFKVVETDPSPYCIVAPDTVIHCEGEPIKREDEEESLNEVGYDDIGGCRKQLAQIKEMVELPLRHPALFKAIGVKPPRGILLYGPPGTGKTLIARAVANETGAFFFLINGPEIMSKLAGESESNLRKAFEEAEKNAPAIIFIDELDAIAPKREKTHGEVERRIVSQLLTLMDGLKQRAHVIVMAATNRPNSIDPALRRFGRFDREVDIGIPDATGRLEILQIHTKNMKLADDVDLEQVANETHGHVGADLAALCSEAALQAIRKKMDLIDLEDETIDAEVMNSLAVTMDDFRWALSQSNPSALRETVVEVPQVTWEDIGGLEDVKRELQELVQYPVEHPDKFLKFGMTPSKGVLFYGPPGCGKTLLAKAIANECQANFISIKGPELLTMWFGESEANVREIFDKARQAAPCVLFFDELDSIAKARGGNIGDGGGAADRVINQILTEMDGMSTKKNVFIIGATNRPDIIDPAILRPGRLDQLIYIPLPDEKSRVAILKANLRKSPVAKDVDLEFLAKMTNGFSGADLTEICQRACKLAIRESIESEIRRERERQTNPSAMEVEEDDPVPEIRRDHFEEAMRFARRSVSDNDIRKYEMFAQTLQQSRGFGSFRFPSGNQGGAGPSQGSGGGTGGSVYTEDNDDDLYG
APP 5'UTR act – activates APP 5'UTR luciferase reporter. AID 1276. 1% of 190,000 active. SH-SY5Y APP 5'UTR luciferase reporter, luminescence; zero percent = DMSO vehicle wells. activation, % at 2 µM;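 active = activation above a set limit, based on mean plus 3 SD of controls, cut at about 140% in these data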
NF-kB expr up – compounds increasing NF-kB expression in human neuronal cells | NF-kB reporter expression; stronger effect = higher value | fold change at 12.5 µM | 1.6% of 190,000 active | AID 1239; in the data active = fold change above about 3.3
Mdm2 ligase inh – inhibitors of human Mdm2 E3 ubiquitin ligase. signal enhancement, % at 5 µM. Q00987. 0.11% of 210,000 active. cell-based MDM2 ubiquitination luciferase reporter, 2 h; 0 = plate control, 100 = twice control, blank-subtracted;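 active = signal enhancement of 30% or more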;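 also: luminescence tracks abundance of the self-degrading MDM2-luciferase fusion protein; higher signal means inhibition of MDM2 E3 ligase activity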
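Test system: stable mammalian line carrying autodegrading MDM2–luciferase fusion reporter; quantity: 2000 cells in each well; times: 4 h cell settling then 2 h compound exposure, 37 °C; detection: luminescence with SteadyLite reagent, 15 min at room temperature; evaluation: percent signal gain over controls, blank-subtracted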
STAT1 activator – activators of IFN-gamma induced STAT1 signaling. NIH 3T3 STAT1-luciferase reporter, luminescence; 100% = IFN-gamma alone, no compound. activation (% of control), % at 5.5 µM. 2.6% of 200,000 active;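 active = activation above the screen-wide mean activation plus 3 SD, cut at about 130% in these data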;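 also: raw ratio to IFN-gamma control signal so 100% means no change and 0% no light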
Active calls of the source: *.

Screening O=S(=O)(c1ccc(Cl)cc1)N1CCN(Cc2ccc(O)c3ncccc23)CC1 returned Wee1 degr inh 0, p97 inhibitor 3, APP 5'UTR act -34, NF-kB expr up 1.4, Mdm2 ligase inh -18 and STAT1 activator 98.
Screening Cc1cc2nc(-c3ccc(SCC(=O)Nc4nccs4)nc3)[nH]c2cc1C returned Wee1 degr inh 4, p97 inhibitor 4, APP 5'UTR act 156*, NF-kB expr up 1.7, Mdm2 ligase inh -14 and STAT1 activator 127.
Nc1cc(=O)[nH]c(SCC(=O)Nc2ccc3c(c2)CCC3)n1 was read as Wee1 degr inh 9.6*, p97 inhibitor 0, APP 5'UTR act 5, NF-kB expr up 1.1, Mdm2 ligase inh -7 and STAT1 activator 96.
CCc1cc2c(=O)n(CCC(C)C)c(=S)[nH]c2s1 was read as Wee1 degr inh 3, p97 inhibitor 4, APP 5'UTR act 20, NF-kB expr up 1.1, Mdm2 ligase inh -11 and STAT1 activator 103.
For O=C(CCl)Nc1cn(-c2ccccc2)nc1-c1ccccc1 the results were Wee1 degr inh -2, p97 inhibitor 15*, APP 5'UTR act -14, NF-kB expr up 1.4, Mdm2 ligase inh -24 and STAT1 activator 92.
`CC(C)c1ccc2c(c1)C1(NN=C(c3ccccc3)S1)C(=O)N2` (stereo not drawn) gave Wee1 degr inh 0, p97 inhibitor -2, APP 5'UTR act 133, NF-kB expr up 1.7, Mdm2 ligase inh 45* and STAT1 activator 129*.
`Cc1noc(C)c1COc1cccc(C(=O)OCC(=O)N2CC(=O)Nc3ccccc32)c1` gave Wee1 degr inh 18*, p97 inhibitor -4, APP 5'UTR act -93, NF-kB expr up 1.2, Mdm2 ligase inh -21 and STAT1 activator 109.
Cc1ccc(Nc2nc(COC(=O)C3CC3)cs2)cc1 was read as Wee1 degr inh 1, p97 inhibitor 0, APP 5'UTR act 95, NF-kB expr up 3.6*, Mdm2 ligase inh -27 and STAT1 activator 125.
For C=CCn1nc([N+](=O)[O-])nc1Sc1cccc2cccnc12 the results were Wee1 degr inh -2, p97 inhibitor 2, APP 5'UTR act -44, NF-kB expr up 3.5*, Mdm2 ligase inh 23 and STAT1 activator 108.
Cn1c(COc2cccc3ccccc23)nnc1SCC(=O)OC1CCCCC1 was read as Wee1 degr inh 9.5* and p97 inhibitor -7.
`N#C/C(=C/c1ccc([N+](=O)[O-])cc1)C(N)=O` gave Wee1 degr inh 11*, p97 inhibitor 5, APP 5'UTR act -10, NF-kB expr up 1, Mdm2 ligase inh -19 and STAT1 activator 103.
Cc1cccn2cc(-c3ccc(F)cc3)nc12 was read as Wee1 degr inh 2, p97 inhibitor -1, APP 5'UTR act 128, NF-kB expr up 5.8*, Mdm2 ligase inh -43 and STAT1 activator 130*.
`CC(=O)Nc1ccc(S(=O)(=O)N(Cc2ccccc2)c2ccccc2F)cc1` gave Wee1 degr inh -4, p97 inhibitor 1, APP 5'UTR act 9, NF-kB expr up 1.1, Mdm2 ligase inh 1 and STAT1 activator 90.
`CCCn1c(SCC(=O)N2CCCC(C)C2)nnc1-c1cccnc1` (stereo not drawn) gave Wee1 degr inh 0, p97 inhibitor -4, APP 5'UTR act -2, NF-kB expr up 1.1, Mdm2 ligase inh 9 and STAT1 activator 103.
`CC(OC(=O)c1ccc([N+](=O)[O-])s1)C(=O)Nc1ncc(Cl)cc1Cl` (stereo not drawn) gave Wee1 degr inh 1, p97 inhibitor 4, APP 5'UTR act 7, NF-kB expr up 1, Mdm2 ligase inh 8 and STAT1 activator 99.
Screening CCOC(=O)c1ccc(CC(=O)c2oc3cc(O)ccc3c2C)o1 returned Wee1 degr inh 10*, p97 inhibitor 3, APP 5'UTR act 2, NF-kB expr up 1.1, Mdm2 ligase inh -13 and STAT1 activator 100.
`COc1cccc(-c2cc(C(=O)N3C(C)CCCC3C)no2)c1` (stereo not drawn) gave Wee1 degr inh -1, p97 inhibitor -9, APP 5'UTR act 71, NF-kB expr up 3.3*, Mdm2 ligase inh -25 and STAT1 activator 136*.
Screening Clc1cc(Cl)cc(CN2CCSCC2)c1 returned Wee1 degr inh 8, p97 inhibitor 9 and Mdm2 ligase inh -9.
Screening CC(=O)c1cccc(NC(=O)c2noc3c2CCc2ccccc2-3)c1 returned Wee1 degr inh 0, p97 inhibitor 5, APP 5'UTR act 169*, NF-kB expr up 1.6, Mdm2 ligase inh -27 and STAT1 activator 123.
For CC1(C)OC(=O)C(=CNc2cccc(O)c2)C(=O)O1 the results were Wee1 degr inh -2, p97 inhibitor 9, APP 5'UTR act 3, NF-kB expr up 1.1, Mdm2 ligase inh -7 and STAT1 activator 101.
For CCOC(=O)c1c(C)n(C)c2ccc(OC)c([N+](=O)[O-])c12 the results were Wee1 degr inh -2, p97 inhibitor 2, APP 5'UTR act 0, NF-kB expr up 1.2, Mdm2 ligase inh 2 and STAT1 activator 110.
`CC1=C(C(=O)NC(C)CCc2ccccc2)C2(CCC(C)CC2)OC1=O` (stereo not drawn) gave Wee1 degr inh 0, p97 inhibitor 1, APP 5'UTR act 3, NF-kB expr up 0.93, Mdm2 ligase inh 36* and STAT1 activator 99.
For CC(=O)NC(=S)Nc1ccc2oc(-c3cc(F)c(F)cc3Cl)nc2c1 the results were Wee1 degr inh 0, p97 inhibitor 9, APP 5'UTR act 170*, NF-kB expr up 2.4, Mdm2 ligase inh 0 and STAT1 activator 115.
`COc1cc(/C=C2\COC/C(=C\c3cc(OC)c(OC)c(OC)c3)C2=O)cc(OC)c1OC` gave Wee1 degr inh 127*, p97 inhibitor -6 and Mdm2 ligase inh 69*.
`CCOc1ccc(N2Cc3ncccc3C2=O)cc1` gave Wee1 degr inh 2, p97 inhibitor -4, APP 5'UTR act 83, NF-kB expr up 1.9, Mdm2 ligase inh -6 and STAT1 activator 140*.
Screening COc1ccc(C(=O)NNC(=O)c2ccc(C)cc2)cc1S(=O)(=O)N1CCCC1 returned Wee1 degr inh 4, p97 inhibitor 7, APP 5'UTR act 12, NF-kB expr up 0.91, Mdm2 ligase inh -8 and STAT1 activator 108.
For O=C(Cc1ccccc1)NC(=S)Nc1ccc2oc(-c3ccccc3F)nc2c1 the results were Wee1 degr inh -2, p97 inhibitor -6, APP 5'UTR act 15, NF-kB expr up 2.6, Mdm2 ligase inh -25 and STAT1 activator 110.
Screening Cc1cccc(NC(=O)CSc2cc(C)c(C#N)c3nc4ccccc4n23)c1 returned Wee1 degr inh -1 and p97 inhibitor 11.
